Reference: publication PMC12417823 (Neuro-Oncology, 2025)

How the values were obtained:
[1] = system: Per2::Luc reporter in Cry1 knockout fibroblasts; experiment: Per2::Luc repression assay; assay type: cell-based, mice; conditions: Cry1 knockout cells
Procedure, shortened: (§1)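 Mouse fibroblasts carrying a Per2::Luc knock-in reporter (wild type, Cry1/Cry2 double, Cry1 or Cry2 knockout) grown 2 days to confluency in 384-well plates, then given test compound dilution series (final 0.7% DMSO). After 2 days, medium replaced with BrightGlo and luminescence read. Change is relative to DMSO control, n = 3–4 biological samples. IC50 from sigmoidal dose–response fit.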

CRY1/CRY2 = conditions: cited from earlier work
[2] = system: Per2::Luc reporter in Cry2 knockout fibroblasts; experiment: Per2::Luc repression assay; assay type: cell-based, mice; conditions: Cry2 knockout cells, compared to wild type
Procedure, shortened: as §1

Compound | repression of Per2::Luc reporter activity [1] | CRY isoform selectivity (CRY1/CRY2) | repression of Per2::Luc reporter activity [2]
CS(=O)(=O)N(Cc1ccco1)CC(O)Cn1c2ccccc2c2ccccc21 (stereo not drawn) [KL001] | less effective than intact cells | does not display a CRY isoform selectivity | –
O=C1NCCN1CC(O)Cn1c2ccc(F)cc2c2cc(F)ccc21 (stereo not drawn) [SHP656] | – | selective for CRY2 | reduced overall repression
O=C1NCCN1C[C@H](O)Cn1c2ccc(F)cc2c2cc(F)ccc21 [SHP1703] | – | selective for CRY2 | reduced overall repression
